# In ChEMBL document CHEMBL1133628, “Nonnucleoside human cytomegalovirus inhibitors: synthesis and antiviral evaluation of (chlorophenylmethyl)benzothiadiazine dioxide derivatives” (J Med Chem, 2000):
# Tests used:
# [1] = system: Human immunodeficiency virus 1; experiment: In vitro inhibition of HIV-1(IIIB) cytopathicity in CEM cells.; type: functional, organism-based; settings: Human immunodeficiency virus 1, CCRF-CEM
# Method in brief: (§1)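 CEM cells at 4×10^5 cells/mL infected with HIV-1 IIIB or HIV-2 ROD (stocks from MT-4 supernatants) at ~100 CCID50/mL, then immediately mixed with compound dilutions. Giant cell formation scored microscopically after 4 days; EC50 is the concentration inhibiting it by 50%. Triplicate assays.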
# [2] = system: Human immunodeficiency virus 2; experiment: In vitro inhibition of HIV-2(ROD) cytopathicity in CEM cells.; type: functional, organism-based; settings: Human immunodeficiency virus 2, CCRF-CEM; method in brief: as §1
# [3] = system: HEL; experiment: Inhibition of cell growth in HEL cells.; type: functional; settings: Homo sapiens
# Method in brief: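 HEL fibroblasts seeded at 5×10^3 cells/well and left to proliferate 24 h, then given compound dilutions in duplicate. Incubated 3 days at 37 °C, 5% CO2; cells counted with a Coulter counter. CC50 is the concentration reducing cell growth by 50%.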
# [4] = system: HEL; experiment: In vitro alteration in cell morphology in HEL cells.; type: functional; settings: Homo sapiens
# Method in brief: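 Normal HEL cells exposed to compounds and examined microscopically; minimum cytotoxic concentration is the lowest giving a detectable change in cell morphology. Duplicate assays.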
# [5] = system: Human alphaherpesvirus 3; experiment: In vitro inhibition of Thymidine Kinase deficient Varicella Zoster Virus (YS/R) plaque formation.; type: functional, organism-based
# Method in brief: (§2)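 Confluent HEL fibroblasts infected with VZV at 20 PFU; after a 2-h adsorption, residual virus removed and cells incubated in MEM with 2% FCS containing serial 5-fold compound dilutions, in duplicate. Fixed with ethanol after 5 days at 37 °C, 5% CO2, then Giemsa-stained; plaques counted microscopically. IC50 read graphically from plaque number (% of control); mean of two independent experiments.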
# [6] = system: Human betaherpesvirus 5; experiment: In vitro inhibition of HCMV (AD-169) plaque formation.; type: functional, organism-based
# Method in brief: (§3)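 Confluent HEL fibroblasts infected with HCMV at 100 PFU of cell-free virus; after a 2-h adsorption, residual virus removed and cells incubated in MEM with 2% FCS containing serial 5-fold compound dilutions, in duplicate. Fixed with ethanol after 7 days at 37 °C, 5% CO2, then Giemsa-stained; cytopathic effect scored microscopically. IC50 read graphically from % cytopathicity; mean of two experiments.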
# [7] = system: Human betaherpesvirus 5; experiment: In vitro inhibition of HCMV (Davis) plaque formation.; type: functional, organism-based; method in brief: as §3
# [8] = system: Human alphaherpesvirus 3; experiment: In vitro inhibition of Thymidine Kinase-Varicella Zoster Virus(YS) plaque formation.; type: functional, organism-based; method in brief: as §2
# [9] = system: Human alphaherpesvirus 3; experiment: In vitro inhibition of Thymidine Kinase-Varicella-Zoster Virus(OKA) plaque formation.; type: functional, organism-based; settings: Human alphaherpesvirus 3, oka; method in brief: as §2
# [10] = system: Human alphaherpesvirus 3; experiment: In vitro inhibition of Thymidine Kinase deficient Varicella Zoster Virus (07/1) plaque formation.; type: functional, organism-based; method in brief: as §2
# [11] = system: CCRF-CEM; experiment: In vitro inhibition of CEM cell proliferation.; type: functional; settings: Homo sapiens
# Method in brief: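 CEM cell proliferation measured alongside the HIV assays; CC50 is the concentration reducing CEM cell proliferation by 50%.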
# [12] = concentration required to reduce virus HCMV (AD-169)plaque formation by 50%; type: functional, Homo sapiens
# Method in brief: (§4)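 Confluent HEL fibroblasts were infected with 100 PFU cell-free HCMV, and residual virus was removed after 2 h. Cells were kept in MEM with 2% FCS and compound dilutions spaced 5-fold, in duplicate, for 7 days at 37 °C in 5% CO2. They were ethanol-fixed and Giemsa-stained, and cytopathic effect was scored microscopically. IC50 was interpolated from plots as the mean of two experiments.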
# [13] = concentration required to reduce virus Human Cytomegalovirus (Davis)plaque formation by 50%; type: functional; method in brief: as §4
# [14] = concentration required to reduce CEM cell proliferation by 50%; settings: Homo sapiens
# [15] = system: Human betaherpesvirus 5; experiment: concentration required to reduce virus HCMV (A)plaque formation by 50%; type: functional, organism-based
# Method in brief: (§5)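 Wild-type HCMV clinical isolates from patients (congenital infection, mononucleosis, AIDS, bone marrow transplant) tested in confluent HEL fibroblasts. IC50 taken as the concentration reducing virus plaque formation by 50%; assays in duplicate.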
# [16] = system: Human betaherpesvirus 5; experiment: concentration required to reduce virus HCMV (C)plaque formation by 50%; type: functional, organism-based; method in brief: as §5
# [17] = system: Human betaherpesvirus 5; experiment: concentration required to reduce virus HCMV (D)plaque formation by 50%; type: functional, organism-based; method in brief: as §5
# [18] = system: Human betaherpesvirus 5; experiment: concentration required to reduce virus HCMV (E)plaque formation by 50%; type: functional, organism-based; method in brief: as §5
# [19] = system: Human betaherpesvirus 5; experiment: concentration required to reduce virus HCMV (F)plaque formation by 50%; type: functional, organism-based; method in brief: as §5
# [20] = system: Human betaherpesvirus 5; experiment: concentration required to reduce virus HCMV (G)plaque formation by 50%; type: functional, organism-based; method in brief: as §5
# [21] = system: Human betaherpesvirus 5; experiment: concentration required to reduce virus HCMV (B)plaque formation by 50%; type: functional, organism-based; method in brief: as §5
SMILES,EC50 [1],EC50 [2],CC50 [3],MCC [4],IC50 [5],IC50 [6],IC50 [7],IC50 [8],IC50 [9],IC50 [10],CC50 [11],other results
O=S1(=O)N=C(OCc2ccccc2)c2ccccc2N1Cc1ccccc1,> 10 µM,> 10 µM,> 200 µM,200 µM,20 µM,7 µM,7 µM,> 50 µM,> 50 µM,> 50 µM,22.2 µM,–
O=C1c2ccccc2N(Cc2cccc(Cl)c2)S(=O)(=O)N1Cc1ccccc1,5.5 µM,> 10 µM,> 200 µM,> 5 µM,–,> 5 µM,> 5 µM,> 50 µM,> 50 µM,30 µM,21.3 µM,–
O=C1c2ccccc2N(Cc2ccccc2Cl)S(=O)(=O)N1Cc1ccccc1,> 10 µM,> 10 µM,88 µM,200 µM,> 20 µM,15 µM,12 µM,> 20 µM,> 20 µM,> 20 µM,27.9 µM,–
O=C1c2ccccc2N(COCc2ccccc2)S(=O)(=O)N1COCc1ccccc1,25 µM,25 µM,130 µM,200 µM,10 µM,12 µM,12 µM,> 50 µM,14 µM,> 50 µM,27.7 µM,–
O=C1c2ccccc2N(Cc2ccccc2Cl)S(=O)(=O)N1COCc1ccccc1,> 10 µM,> 10 µM,> 50 µM,200 µM,8 µM,10 µM,10 µM,> 50 µM,> 50 µM,> 50 µM,22.2 µM,–
O=C1c2ccccc2N(Cc2ccc(Cl)cc2)S(=O)(=O)N1Cc1ccc(Cl)cc1,> 10 µM,7.5 µM,> 200 µM,> 50 µM,2.4 µM,3.2 µM,3.2 µM,3.8 µM,3.6 µM,11 µM,35.8 µM,–
O=C1c2ccccc2N(Cc2ccccc2)S(=O)(=O)N1Cc1ccccc1,25 µM,≥ 50 µM,> 200 µM,> 50 µM,6 µM,10 µM,10 µM,36 µM,7.4 µM,23 µM,108 µM,–
O=C1c2ccccc2N(Cc2ccccc2)S(=O)(=O)N1Cc1ccc(Cl)cc1,5 µM,> 10 µM,121 µM,20 µM,2.6 µM,3 µM,3.5 µM,8.2 µM,2.6 µM,10 µM,27.8 µM,–
O=C(OCOCN1c2ccccc2C(=O)N(Cc2ccccc2)S1(=O)=O)c1ccccc1,> 40 µM,> 40 µM,37 µM,110 µM,26 µM,29 µM,> 44 µM,> 44 µM,> 44 µM,> 44 µM,100 µM,–
O=C1c2ccccc2N(Cc2ccc(Cl)c(Cl)c2)S(=O)(=O)N1Cc1ccccc1,> 2 µM,> 2 µM,> 200 µM,200 µM,4.5 µM,3.3 µM,3.5 µM,> 50 µM,> 50 µM,27 µM,16.4 µM,–
O=S1(=O)N=C(OCc2ccccc2)c2ccccc2N1Cc1ccc(Cl)c(Cl)c1,> 10 µM,> 10 µM,> 200 µM,200 µM,> 50 µM,> 50 µM,> 50 µM,> 20 µM,> 50 µM,> 50 µM,30.5 µM,–
O=C1c2ccccc2N(Cc2ccc(Cl)cc2)S(=O)(=O)N1Cc1ccccc1,6.5 µM,8 µM,> 200 µM,> 5 µM,2.4 µM,4 µM,3 µM,22 µM,18 µM,11 µM,19.7 µM,–
O=C1c2ccccc2N(Cc2ccccc2Cl)S(=O)(=O)N1Cc1ccccc1Cl,15 µM,> 10 µM,> 200 µM,> 20 µM,5 µM,> 50 µM,50 µM,> 50 µM,> 50 µM,> 50 µM,40.4 µM,–
O=C1c2ccccc2N(Cc2ccccc2)S(=O)(=O)N1Cc1ccccc1Cl,> 250 µM,> 250 µM,> 200 µM,200 µM,> 50 µM,> 50 µM,> 50 µM,> 20 µM,> 50 µM,> 50 µM,> 250 µM,–
O=S1(=O)N=C(OCc2ccc(Cl)cc2)c2ccccc2N1Cc1ccc(Cl)cc1,–,–,–,–,–,–,–,–,–,–,–,EC50 [12]: > 50 µM; EC50 [13]: > 50 µM; CC50 [14]: > 250 µM
C#CCOCN1c2ccccc2C(=O)N(Cc2ccccc2)S1(=O)=O,> 8 µM,> 8 µM,> 140 µM,140 µM,36 µM,–,–,–,–,–,23 µM,–
O=C1c2ccccc2N(Cc2ccccc2)S(=O)(=O)N1COCc1ccccc1,15 µM,20 µM,> 98 µM,49 µM,–,–,–,> 12 µM,> 12 µM,> 12 µM,100 µM,–
O=C1c2ccccc2N(COCc2ccccc2)S(=O)(=O)N1Cc1ccccc1,> 8 µM,> 8 µM,> 122 µM,122 µM,> 12 µM,20 µM,–,–,–,> 12 µM,25 µM,–
Nc1nc2c(ncn2COCCO)c(=O)[nH]1 [ACYCLOVIR],–,–,> 400 µM,> 150 µM,63 µM,–,–,4.09 µM,4.53 µM,41 µM,–,–
Nc1ccn(C[C@@H](CO)OCP(=O)(O)O)c(=O)n1 [CIDOFOVIR],–,–,317 µM,> 159 µM,–,0.58 µM,1.3 µM,–,–,–,–,–
Nc1nc2c(ncn2COC(CO)CO)c(=O)[nH]1 [GANCICLOVIR],–,–,394 µM,> 150 µM,–,3.7 µM,–,–,–,–,–,IC50 [15]: 6.2 µM; IC50 [16]: 6.2 µM; IC50 [17]: 4.1 µM; IC50 [18]: 4.1 µM; IC50 [19]: 6.2 µM; IC50 [20]: 8.2 µM; IC50 [21]: 6.2 µM
